Only a selection was taken, and hits are over-represented in it overall.
INS promoter act: TRM-6 insulin promoter activation. TRM-6 cells, insulin promoter eGFP reporter, imaging; plate-scaled: unstimulated 0, stimulated control 100. activation, % at 2 µM. actives 0.81% (n = 130,000). AID 1296;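 active = activation at 2 µM above a set limit, confirmed on inspection of the cell images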;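 also: share of cells whose green reporter signal exceeds an intensity cutoff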
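System: human fetal islet-derived TRM-6 cells with tamoxifen-inducible insulin promoter–eGFP reporter; input: seeding density of 1,000 cells per well; buffer or medium: Low-glucose (5.5 mM) medium with tamoxifen; incubation: compound exposure 48 h, 37 °C; measured by: high-content imaging of fixed cells with Hoechst nuclear stain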
Of the large screens only hits and unclear results are named; the others gave an inactive call.

COc1ccc(CCNC(=O)CSc2nc3ccccc3o2)cc1	none
O=[N+]([O-])c1ccc2cn(-c3ccccc3)nc2c1	none
COc1ccccc1C(=O)N/C(=C\c1ccc2c(c1)OCO2)C(=O)NCCc1nc2ccccc2[nH]1	none
Nc1nc(C(F)(F)F)c(Br)c(=O)n1N	none
CCOc1ccccc1NC(=O)Cn1c(=O)n(-c2ccc(OC)cc2OC)c(=O)c2c(C)c(C(=O)N(CC)CC)sc21	none
COC(=O)Cn1ncc(N2C3CC(CC(C)(C)C3)C2C)c(Cl)c1=O (stereo not drawn)	none
CCOC(=O)c1cnc(SCc2ccccc2)nc1N	none
O=C(NCCc1nc(-c2ccccc2)cs1)c1ccc(Br)cc1	none
O=S1(=O)CCN(OCc2ccc(Cl)cc2)CC1	none
C=CCC(CC=C)(NC(=O)c1ccccc1C)c1ccccc1	none
CC(Oc1ccc(Cl)cc1Cl)c1ccn[nH]1 (stereo not drawn)	INS promoter act 306
COc1ccc(-n2c(SCc3ccccn3)nc3c(c2=O)SCC3)cc1OC	none
Cc1ccccc1NC(=O)COc1ccc(Br)cc1C	INS promoter act 430.8
C=C(C)C1CCC(C)=C1COC(=O)Nc1ccccc1 (stereo not drawn)	none
Cc1nn(Cc2c(F)c(F)c(F)c(F)c2F)c(C)c1NC(=O)c1c([N+](=O)[O-])c(C)nn1C	none
COC(=O)C1=C(C)Nc2nnnn2C1c1ccccc1Cl (stereo not drawn)	none
CC(=O)Nc1cccc(OCC(O)Cn2cnc3ccccc32)c1 (stereo not drawn)	none
COc1cc(C(=O)NC2CCN(Cc3nnnn3Cc3ccc(F)cc3)CC2)cc(OC)c1OC	INS promoter act 515.4
O=S1(=O)C=C(Sc2nnc(-c3ccccc3)o2)c2ccccc21	INS promoter act 270
Cc1sccc1C1C(C#N)=C(N)SC(N)=C1C#N	none
O=C(CSc1nnc(-c2ccncc2)n1CC1CCCO1)NCc1ccccc1 (stereo not drawn)	none
CC(C)Cc1ccc(C(C)NC(=O)c2ccc(=O)[nH]c2)cc1 (stereo not drawn)	INS promoter act 350
CCc1ccccc1N(CC(=O)NCc1ccco1)C(=O)c1snc(C(N)=O)c1N	INS promoter act 163.6
NC(=O)C1(N2CCCCC2)CCN(CC(=O)Nc2ccccc2-c2ccccc2)CC1	none
Cc1ccc(-n2c(Cn3nc(C(F)(F)F)cc3C)n[nH]c2=S)cc1	none
Cc1ccc(SCC(=O)NN2C(=O)c3ccccc3C2=O)cc1	none
Cc1ccc(-c2ccc(CCC(=O)O)n2-c2ccc(O)cc2)cc1	none
CCOc1cc(N2CCOCC2)c(OCC)cc1NC(=O)c1ccc(OCc2c(C)noc2C)c(OC)c1	none
CCc1cccc(C)c1NC(=O)C1CN(S(=O)(=O)c2ccccc2)CCN1S(=O)(=O)c1ccccc1 (stereo not drawn)	none
Cc1cc(NC(=O)c2ccc(NC(=O)CC(C)C)cc2)no1	INS promoter act 523
Fc1ccc(CNc2nc(-c3ccccc3)nc3ccccc23)cc1	none
Cc1cccc(NCC(=O)N/N=C/c2cccc(Br)c2)c1	none
Cc1ccc(C)c(C(=O)Cn2ncc(Cl)c(Cl)c2=O)c1	none
CCN(CCO)Cc1csc2ccc(C(C)(C)C)cc12	none
CC(=O)Oc1ccc(N(C(C)=O)S(=O)(=O)c2cccs2)c2ccccc12	none
COc1ccc(NC(=O)CSc2nnc(-c3ccoc3C)n2CC2CCCO2)cc1 (stereo not drawn)	INS promoter act 506.3
CCOC(=O)NN1C(=O)c2ccccc2NC1c1ccc(OC)cc1OC (stereo not drawn)	none
CCOC(=O)c1ccc(NC(=O)Cn2ncc(Cl)c(Cl)c2=O)cc1	none
COc1cc(NC(=S)N2CCC(C(N)=O)CC2)c(OC)cc1Cl	none
CCOC(=O)N1CCC(NC(=O)Cc2ccc(-n3c(=O)[nH]c4ccccc4c3=O)cc2)CC1	INS promoter act 500.0
O=C(CCCCCN1C(=O)c2ccccc2C1=O)Oc1ccc2c3c(c(=O)oc2c1)CCC3	none
COc1ccccc1NC(=O)c1ccccc1-c1nc(-c2ccccc2OC)no1	INS promoter act 400
O=C1C2C3C=CC(CC3)C2C(=O)N1c1ccc2c(c1)OCO2 (stereo not drawn)	none
COc1ccc(N2CCN(C(=O)Cc3ccc(-n4c(=O)[nH]c5ccccc5c4=O)cc3)CC2)cc1	none
CC1CCCC(C)N1C(=O)CSc1nnc(-c2cccs2)o1 (stereo not drawn)	none
O=C1C(C2=C(O)c3ccccc3C2=O)=Nc2ccccc21	INS promoter act 440.0
O=C1NCCN(Cc2cccc(Oc3ccccc3)c2)C1CC(=O)N1CCCO1 (stereo not drawn)	none
O=C(c1ccc(N2CCOCC2)cc1)c1cccs1	none
CCCC(=O)C1=C(O)C(C(=O)OC)C(C)(C)CC1=Nc1cccc2ccccc12 (stereo not drawn)	none
O=C(CCSc1ccccc1)N1CCN(C(=O)c2ccco2)CC1	none
O=C(NCc1cccc(F)c1)c1noc2c1CCCC2	INS promoter act 257
Cc1nc(N)c(C#N)c(-c2ccccc2)c1C	none
COc1ccc(CCNc2cc(=O)[nH]c(N)n2)cc1	INS promoter act 615.4
COC(=O)c1ccsc1-n1cc(C#N)c(=O)n(C)c1=O	none
CCCCCCNS(=O)(=O)c1ccc(NC(=O)C2CCCO2)cc1 (stereo not drawn)	none
O=C(NNC(=O)[C@H]1CC=CC[C@H]1C(=O)O)c1ccc(Cl)cc1Cl	none
CC(C)c1ccc(NC(=O)C(c2ccccc2)N2CC(=O)Nc3ccccc32)cc1 (stereo not drawn)	none
COc1cccc(CN2CCC(C(=O)N3CCN(c4ccccc4F)CC3)CC2)c1OC	none
Cc1cc(C)n(-c2cc(N3CCN(S(=O)(=O)c4ccc(Cl)cc4)CC3)ccc2[N+](=O)[O-])n1	none
CC1SC(c2cccc(Cl)c2)NC1=O (stereo not drawn)	none
COc1ccc(/C=C/C(=O)NC(CCSC)C(=O)O)cc1 (stereo not drawn)	none
COc1ccc(NC(=O)C2CCCN2C(=O)Nc2ccccc2)cc1OC (stereo not drawn)	none
Cc1nnc(SCC(=O)NCc2ccco2)n1Cc1ccccc1	none
Cc1ccc(S(=O)(=O)NCCNC(=O)C2CCCNC2=O)cc1 (stereo not drawn)	none
O=C(COC(=O)C1CC(O)CN1S(=O)(=O)c1ccc(Cl)cc1)c1cccc(Cl)c1 (stereo not drawn)	none
C#CCn1c(=NC(=O)c2cc(-c3cccs3)nc3ccccc23)sc2cc(S(N)(=O)=O)ccc21	none
O=C(COc1ccc([N+](=O)[O-])cc1)N/N=C/c1cc([N+](=O)[O-])ccc1N1CCOCC1	none
CN1c2ccccc2N(C)C1c1ccc2c(c1)OCO2	none
COc1ccc(Cn2nnc3c(=O)[nH]c(C(=O)NCCc4ccc(F)cc4)nc32)cc1OC	none
O=C1S/C(=C/c2ccc(N3CCOCC3)o2)C(=O)N1Cc1c(F)cccc1Cl	INS promoter act 177.8
CSc1nc2c(c(=O)[nH]1)C(c1cccc(Br)c1)CC(=O)N2 (stereo not drawn)	none
CCN(C(=O)CN1CCN(S(=O)(=O)c2ccccc2C(F)(F)F)CC1)c1c(N)n(Cc2ccccc2)c(=O)[nH]c1=O	none
O=C(CCCN1C(=O)c2cccc3cccc(c23)C1=O)N1CCc2ccccc2C1	none
O=C(NNC(=O)c1ccc([N+](=O)[O-])cc1Cl)c1ccncc1	none
COCCn1c(C)cc(C(=O)CSc2nc3ccccc3s2)c1C	none
CC(=O)c1cccc(N(CC(=O)Nc2ccc(F)cc2)S(C)(=O)=O)c1	none
c1cc2c(cc1CN1CCOCC1)OCO2	none
CN(CC(=O)N1CCCC1)S(=O)(=O)c1ccc2ccccc2c1	none

Bioassay records (PubChem)
